# FLuc inh counter: firefly luciferase enzyme inhibitors, primary screen, artefact control for luciferase-based inhibitor screens, biochemical, luminescence, ATPLite | inhibition, % at 10 µM | actives 1.5% (n = 200,000) | 10 min | Luciferin 4-monooxygenase (Photinus pyralis), P08659;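 active means inhibition above about 50% when tested at 10 µM, limit read from the data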
# Target sequence (P08659 whole entry, looked up): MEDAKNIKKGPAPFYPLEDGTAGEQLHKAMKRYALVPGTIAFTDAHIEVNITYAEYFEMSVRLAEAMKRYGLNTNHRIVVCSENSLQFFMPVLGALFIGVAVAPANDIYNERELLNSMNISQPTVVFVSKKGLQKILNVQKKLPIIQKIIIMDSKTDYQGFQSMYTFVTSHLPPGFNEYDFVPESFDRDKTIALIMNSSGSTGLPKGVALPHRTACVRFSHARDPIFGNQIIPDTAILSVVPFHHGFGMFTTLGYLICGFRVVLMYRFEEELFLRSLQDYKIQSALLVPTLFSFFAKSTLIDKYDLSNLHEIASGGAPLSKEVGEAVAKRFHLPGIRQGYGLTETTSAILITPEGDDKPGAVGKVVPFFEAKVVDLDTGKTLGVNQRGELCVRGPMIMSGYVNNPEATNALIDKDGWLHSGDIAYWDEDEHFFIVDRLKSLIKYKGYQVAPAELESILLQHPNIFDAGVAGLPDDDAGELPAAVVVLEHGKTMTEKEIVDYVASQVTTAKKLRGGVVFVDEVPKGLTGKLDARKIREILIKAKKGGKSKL
# APP 5'UTR act: activators of APP 5'UTR luciferase reporter, primary screen, SH-SY5Y cells; SH-SY5Y APP 5'UTR luciferase reporter, luminescence; zero percent = DMSO vehicle wells; activation, % at 2 µM; actives 1% (n = 190,000); AID 1276, 2008;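 active means activation above a set limit, based on mean plus 3 SD of controls, cut at about 140% in these data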
# NF-kB expr up: activators of NF-kB expression in neurons, primary screen, cell-based, HTS; human neuronal cells, NF-kB reporter expression; active compounds read high; fold change at 12.5 µM; actives 1.6% (n = 190,000); AID 1239, 2008; in the data active means fold change above about 3.3
# C8 TRAIL sens: viability loss with TRAIL in NB7+C8 cells, primary screen, TRAIL sensitizer project, cell-based, ATPlite luminescence; inhibition (viability loss, TRAIL sensitization), % at 10 µM; actives 1% (n = 360,000);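 active means compounds causing at least 50% loss of cell viability in the single-dose screen, relative to plate controls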
# FLuc stim CS: FLuc activators, initial screening, artefact control for FLuc-dependent activation tests, biochemical, ATPlite luminescence. Luciferin 4-monooxygenase (Photinus pyralis), P08659. ATPlite luciferase biochemical, 10 min; 0 = ATP-free wells, 1 = DMSO control. activation factor at 10 µM. 200,000 tested, under 10 active;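 active means luciferase activation factor, scaled between plate controls, of at least 2 with compound at 10 µM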
#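 System: cell-free luciferase reagent; medium: PBS as buffer for the ATP substrate; doses: test compounds dosed from 2 mM stocks in 100% DMSO; incubation: 10 min, room temperature; measured by: luminescence from luciferase reaction; read-out: luciferase activation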
# PPC-1+TRAIL kill: compounds killing PPC-1 cancer cells with TRAIL present, primary screen, TRAIL potentiator project, ATPLite luminescence, uHTS; PPC-1 cells + TRAIL, ATPLite viability luminescence; cell killing (% activity), % at 4 µM or 5 µM; actives 0.41% (n = 220,000);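 active means cell killing above 50% in the first pass at 4 µM, then a duplicate retest at 5 µM averaging 50% or more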;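 further: plate controls were cells with TRAIL plus DMSO for no effect and medium-only wells lacking cells for full effect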
# PPC-1 tox: cytotoxicity in PPC-1 cells, confirmation, cytotoxicity control for TRAIL apoptosis potentiator project, cell-based, ATP content luminescence | shares compounds with PPC-1+TRAIL kill | PPC-1 viability, ATPlite luminescence, overnight | cytotoxicity, % at 5 µM | actives 50% (n = 1,200) | AID 1447, 2008;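 active means reconfirmed compounds whose average cytotoxicity reaches 50% or more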;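 further: 0% = DMSO-treated cells and 100% = wells holding medium but no cells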
# * marks the source's active call; other numbers are inactive results; . = no result given. An excerpt weighted towards active compounds, which were near 2.2% of everything screened.
SMILES,FLuc inh counter,APP 5'UTR act,NF-kB expr up,C8 TRAIL sens,FLuc stim CS,PPC-1+TRAIL kill,PPC-1 tox
Clc1ccc(-c2nc(-c3ccccn3)no2)cc1Cl,87.9*,117.2,2.96,78.3*,0.1,66.0*,63.7*
Brc1ccc(-c2nc3c4ccccc4ccn3c2Cc2ccccc2)cc1,.,.,.,0.3,.,.,.
O=C1CC(SC(=S)C2CCCC2=O)C(=O)N1 (stereo not given),.,.,.,-11.6,.,.,.
Cc1ccc(-n2nnc(-c3cc4ccccc4n3C)n2)cc1,22.2,122.1,1.18,39.1,0.8,10.3,.
CC(=O)N(Cc1c(C)nn(-c2ccccc2)c1Cl)c1ccc(Cl)cc1,-7.4,14.0,1.2,6.6,1.1,-8.2,.
CCC(=O)Nc1sccc1C(=O)OC,0.3,2.7,1.13,8.5,1,-3.5,-1.4
O=C(C=Cc1ccccc1Cl)c1ccccc1,.,.,.,19.1,.,.,.
CCN(CC)c1ccc2cc(-c3nc4ccccc4[nH]3)c(=O)oc2c1,96.3*,185.2*,1.63,94.9*,0,95.5*,95.4*
CC(C)(C)c1ccc(-c2cc(C(=O)NNC(=O)Nc3ccccc3)c3ccccc3n2)cc1,77.3*,95.6,2.81,68.4*,0.2,64.5*,60.6*
CSc1ccc(-c2ccc3c(c2)c(Sc2ccccc2)c(-c2ccccc2)n3C)cc1,.,.,.,-0.6,.,.,.
CCOC(=O)Nc1ccc(S(=O)(=O)N2CCOCC2)cc1,0.5,-7.5,1.12,-14.3,1,13.3,.
CCOc1cc(/C=N/Nc2nn3cnnc3c3ccccc23)ccc1O,.,.,.,73.5*,.,56.1*,58.7*
COc1ccc(/C=C2\SC(=O)N(CCNC(=O)C3CSC4(C)CCC(=O)N34)C2=O)cc1 (stereo not given),.,.,.,15.8,.,.,.
CCOC(=O)C1(C)CCN1C(=O)c1cccc(C(F)(F)F)c1 (stereo not given),.,.,.,-12.5,.,.,.
CCOC(=O)c1c(CSC(=N)N)n(C)c2cc(Br)c(OC(C)=O)cc12,.,.,.,0.3,.,1.2,.
CCOC(=O)c1cnn(-c2ncnc3c2oc2ccccc23)c1N,41.2,.,.,47.0,0.6,26.8,6.3
CS(=O)(=O)c1ccc2nc(NC(=O)c3ccco3)sc2c1,77.4*,63.9,2.29,56.9*,0.2,45.8,49.6
Cc1cc(N2CC(=O)N(CCc3ccccc3)C(=O)C2)n2ncnc2n1,-4.9,-2.7,0.95,-17.6,1,10.3,-1.8
O=C(CCn1cnc2ccccc2c1=O)Nc1cccc(Cl)c1,-6.7,-7.8,1.43,10.0,1.1,-18.5,-35.2
COc1ccc(-c2nc(-c3ccccn3)no2)cc1,97.5*,-45.9,0.24,95.6*,0,92.5*,91.9*
O=C(O)c1cc(N/N=C/c2ccc(-c3ccccc3)cc2)ccc1Cl,.,.,.,11.9,.,.,.
COc1cc2ccccc2cc1C(=O)Nc1cccnc1,18.8,76.2,2.44,5.0,0.8,8.1,16.4
CC(C)NC(=O)C1(C#N)C=C1c1ccccc1 (stereo not given),.,.,.,1.0,.,.,.
CCOC(=O)[C@]12CCC=C1N(Cc1cccc3ccccc13)C(=O)[C@H](CC(=O)NCCCOC)C2,.,.,.,4.5,.,.,.
O=C(Nc1nnc(-c2ccc(F)cc2)s1)c1ccco1,.,.,.,23.0,.,.,.
SMILES,FLuc inh counter,APP 5'UTR act,NF-kB expr up,C8 TRAIL sens,FLuc stim CS,PPC-1+TRAIL kill,PPC-1 tox
CS(=O)(=O)/C(C#N)=C/c1cccn1S(=O)(=O)c1cccc2ccccc12,.,.,.,-7.3,.,.,.
COc1ccc2[nH]c3nc(SC(C)C)nnc3c2c1,63.1*,184.6*,5.07*,63.4*,0.4,57.9*,55.8*
Cc1ccc(C(=O)N(C)c2ccc(OCC(=O)N3c4ccc(C)cc4C4CN(C)CCC43)cc2)cc1 (stereo not given),87.9*,26.9,0.98,51.8*,0.1,51.7*,46.2
Clc1ccc2nc(-c3ccc4c(c3)OCO4)cn2c1,93.0*,157.8*,4.99*,78.9*,0.1,79.8*,74.3*
CCCc1c(-c2cccc(Br)c2)ncn1Cc1ccccc1OC,.,.,.,12.1,.,.,.
O=C(Nc1nc2cc3c(cc2s1)OCO3)c1ccco1,.,.,.,75.3*,.,68.5*,71.6*
